Source: ChEMBL document CHEMBL1135826, “Antimicrobial peptides: synthesis and antibacterial activity of linear and cyclic drosocin and apidaecin 1b analogues” (2002)
In brackets after ≈: the same amount, converted by molar mass. Where a SMILES comes first, the peptide text is derived from it. The star is where a group is joined. X2 = CC(=O)N[C@@H]1[C@@H](O)[C@H](O)[C@@H](CO)O[C@@H]1*

Key:
Acinetobacter baumannii = test: Minimum inhibitory concentration (lowest peptide concentration) required to prevent visible bacterial growth after 18 hr of incubation at 37 C in Mueller-Hinton broth against Acinetobacter baumannii 118A; format: functional
Summary of the method: (§1)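 Broth microdilution susceptibility test per NCCLS guidelines, in Mueller–Hinton broth with about 1.5–2.0 × 10^5 CFU/mL inoculum. Plates were incubated 18 h at 37 °C. MIC was taken as the lowest peptide concentration with no visible growth. Strains were ATCC strains or clinical isolates; E. coli O18:K1:H7 Bort is an encapsulated isolate from neonatal spinal fluid, and the S. aureus isolate is MRSA.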

[1] = tested on: Staphylococcus epidermidis; test: Minimum inhibitory concentration (lowest peptide concentration) required to prevent visible bacterial growth after 18 hr of incubation at 37 C in Mueller-Hinton broth against Staphylococcus epidermidis 4; format: functional; summary of the method: as §1
Pseudomonas aeruginosa = test: Minimum inhibitory concentration (lowest peptide concentration) required to prevent visible bacterial growth after 18 hr of incubation at 37 C in Mueller-Hinton broth against Pseudomonas aeruginosa ATCC 27853; format: functional; conditions: ATCC 27853, 18 h; summary of the method: as §1
Salmonella typhimurium = test: Minimum inhibitory concentration (lowest peptide concentration) required to prevent visible bacterial growth after 18 hr of incubation at 37 C in Mueller-Hinton broth against Salmonella Typhimurium ATCC 14028; format: functional, Salmonella enterica subsp. enterica serovar Typhimurium; conditions: Salmonella enterica; summary of the method: as §1
Klebsiella pneumoniae [2] = test: Minimum inhibitory concentration (lowest peptide concentration) required to prevent visible bacterial growth after 18 hr of incubation at 37 C in Mueller-Hinton broth against Klebsiella pneumoniae 79; format: functional; summary of the method: as §1
Salmonella enteritidis [3] = test: Minimum inhibitory concentration (lowest peptide concentration) required to prevent visible bacterial growth after 18 h of incubation at 37 C in Mueller-Hinton broth against […]; format: functional, Salmonella enterica subsp. enterica serovar Enteritidis; conditions: Salmonella enterica; summary of the method: as §1
Escherichia coli [4] = test: Minimum inhibitory concentration (lowest peptide concentration) required to prevent visible bacterial growth after 18 hr of incubation at 37 C in Mueller-Hinton broth against Escherichia coli ATCC 25922; format: functional; conditions: ATCC 25922, 18 h; summary of the method: as §1
Salmonella enteritidis [5] = test: Minimum inhibitory concentration (lowest peptide concentration) required to prevent visible bacterial growth after 18 hr of incubation at 37 C in Mueller-Hinton broth against Salmonella enteritidis D5; conditions: Salmonella enterica
Escherichia coli [6] = test: Minimum inhibitory concentration (lowest peptide concentration) required to prevent visible bacterial growth after 18 hr of incubation at 37 C in Mueller-Hinton broth against Escherichia coli O18:K1:H7; format: functional; summary of the method: as §1
Escherichia coli [7] = test: Minimum inhibitory concentration (lowest peptide concentration) required to prevent visible bacterial growth after 18 hr of incubation at 37 C in Mueller-Hinton broth against Escherichia coli ML-35; format: functional; summary of the method: as §1
Escherichia coli [8] = test: Minimum inhibitory concentration (lowest peptide concentration) required to prevent visible bacterial growth after 18 hr of incubation at 37 C in Mueller-Hinton broth against Escherichia coli D21; format: functional; summary of the method: as §1
Klebsiella pneumoniae [9] = test: Minimum inhibitory concentration (lowest peptide concentration) required to prevent visible bacterial growth after 18 hr of incubation at 37 C in Mueller-Hinton broth against Klebsiella pneumoniae 22; format: functional; summary of the method: as §1
Staphylococcus aureus = test: Minimum inhibitory concentration (lowest peptide concentration) required to prevent visible bacterial growth after 18 hr of incubation at 37 C in Mueller-Hinton broth against Staphylococcus aureus G; format: functional; summary of the method: as §1
Escherichia coli [10] = test: Minimum inhibitory concentration (lowest peptide concentration) required to prevent visible bacterial growth after 18 hr of incubation at 37 C in Mueller-Hinton broth against Escherichia coli D22; format: functional; summary of the method: as §1

Molecule	MIC (Acinetobacter baumannii)	MIC [1]	MIC (Pseudomonas aeruginosa)	MIC (Salmonella typhimurium)	MIC (Klebsiella pneumoniae [2])	MIC (Salmonella enteritidis [3])	MIC (Escherichia coli [4])	MIC (Salmonella enteritidis [5])	MIC (Escherichia coli [6])	MIC (Escherichia coli [7])	MIC (Escherichia coli [8])	MIC (Klebsiella pneumoniae [9])	MIC (Staphylococcus aureus)	MIC (Escherichia coli [10])
CC[C@H](C)[C@H](NC(=O)[C@@H]1CCCN1C(=O)[C@H](CCCN=C(N)N)NC(=O)[C@@H]1CCCN1C(=O)[C@H](Cc1c[nH]cn1)NC(=O)[C@@H]1CSSC[C@H](NC(=O)[C@H](Cc2ccc(O)cc2)NC(=O)[C@@H]2CCCN2C(=O)[C@H](CCCN=C(N)N)NC(=O)[C@@H]2CCCN2C(=O)[C@H](CCCCN)NC(=O)CN)C(=O)N2CCC[C@H]2C(=O)N[C@@H](CCCN=C(N)N)C(=O)N2CCC[C@H]2C(=O)N[C@@H]([C@@H](C)O)C(=O)N1)C(=O)N[C@@H](CCCN=C(N)N)C(=O)N[C@H](C(=O)O)C(C)C (HELM PEPTIDE1{G.K.P.R.P.Y.C.P.R.P.T.C.H.P.R.P.I.R.V}$PEPTIDE1,PEPTIDE1,7:R3-12:R3$$$V2.0)	> 64 µM	> 64 µM	> 64 µM	> 64 µM	> 64 µM	> 64 µM	> 64 µM	> 64 µM	> 64 µM	> 64 µM	> 64 µM	> 64 µM	> 64 µM	> 64 µM
H-GKPRPYSPRPSHPRPIRV-OH	> 64 µM	> 64 µM	> 128 µM	> 64 µM	> 128 µM	> 64 µM	64 µM	32 µM	64 µM	32 µM	> 64 µM	> 128 µM	> 64 µM	> 64 µM
H-GKPRPYSPRPASHPRPIRV-OH	> 128 µM	> 64 µM	> 128 µM	32 µM	> 128 µM	16 µM	64 µM	8 µM	16 µM	16 µM	> 128 µM	> 128 µM	> 64 µM	> 64 µM
CC[C@H](C)[C@H](NC(=O)[C@@H]1CCCN1C(=O)[C@H](CCCN=C(N)N)NC(=O)[C@@H]1CCCN1C(=O)[C@H](Cc1c[nH]cn1)NC(=O)[C@H](CO)NC(=O)[C@@H](NC(=O)[C@@H]1CCCN1C(=O)[C@H](CCCN=C(N)N)NC(=O)[C@@H]1CCCN1C(=O)[C@H](CO)NC(=O)[C@H](Cc1ccc(O)cc1)NC(=O)[C@@H]1CCCN1C(=O)[C@H](CCCN=C(N)N)NC(=O)[C@@H]1CCCN1C(=O)[C@H](CCCCN)NC(=O)CN)[C@@H](C)O[C@H]1O[C@H](CO)[C@@H](O)[C@H](O)[C@H]1NC(C)=O)C(=O)N[C@@H](CCCN=C(N)N)C(=O)N[C@H](C(=O)O)C(C)C (H-GKPRPYSPRPT(X2)SHPRPIRV-OH)	> 128 µM	> 64 µM	> 128 µM	2 µM (≈ 4.8 µg/mL)	8 µM (≈ 19.2 µg/mL)	2 µM (≈ 4.8 µg/mL)	1 µM (≈ 2.4 µg/mL)	1 µM (≈ 2.4 µg/mL)	1 µM (≈ 2.4 µg/mL)	1 µM (≈ 2.4 µg/mL)	8 µM (≈ 19.2 µg/mL)	4 µM (≈ 9.61 µg/mL)	> 64 µM	1 µM (≈ 2.4 µg/mL)
